{"source": "ChEMBL document CHEMBL4699431", "about": "“Design and synthesis of substituted (1-(benzyl)-1H-1,2,3-triazol-4-yl)(piperazin-1-yl)methanone conjugates: study on their apoptosis inducing ability and tubulin polymerization inhibition” (RSC Med Chem, 2020)", "key": {"HeLa": {"system": "HeLa", "experiment": "Cytotoxicity against human HeLa cells assessed as reduction in cell viability incubated for 48 hrs by MTT assay", "type": "functional, cell-based", "method_in_brief": "(§1)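 Cells plated at 3000-4500 per well and treated after 24 h. DMSO stocks (20 mM) were diluted in medium to final DMSO <0.1%, twofold series […], 48 h. MTT (0.5 mg/mL) was added for 4 h, formazan dissolved in DMSO, absorbance read at 570 nm.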"}, "MCF7": {"system": "MCF7", "experiment": "Cytotoxicity against human MCF-7 cells assessed as reduction in cell viability incubated for 48 hrs by MTT assay", "type": "functional, cell-based", "conditions": "MCF7, 48 h", "method_in_brief": "as §1"}, "HaCaT": {"system": "HaCaT", "experiment": "Cytotoxicity against human HaCaT cells assessed as reduction in cell viability incubated for 48 hrs by MTT assay", "type": "functional, cell-based", "method_in_brief": "as §1"}, "Tubulin (Homo sapiens) [1]": {"molecular_target": "T1, Tubulin (Homo sapiens) (UniProt P68371+Q9H4B7+P0DPH7+P68366+Q13509+Q71U36+P04350+Q3ZCM7+P07437+P68363+Q9BQE3+Q6PEY2+Q13885+Q9BVA1+Q9BUF5)", "experiment": "Inhibition of tubulin polymerization in human BT-474 cells assessed as microtubule disruption at 2 uM by immunohistochemistry assay", "type": "cell-based", "method_in_brief": "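Cells on glass coverslips exposed 48 h to 2 μM, with CA-4 as positive control. Fixed in 4% paraformaldehyde 20 min, permeabilized with 0.2% Triton X-100 5 min, held in methanol overnight at 4 °C, blocked in 1% BSA 60 min. Stained with α-tubulin antibody (1:1000, 2 h) then FITC anti-mouse secondary 1 h; microtubule network imaged by confocal microscopy.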"}, "BT-474 [2]": {"system": "BT-474", "experiment": "Induction of morphological changes in human BT-474 cells assessed as loss of cell-cell adhesion incubated for 48 hrs by phase-contrast microscope method", "type": "functional, cell-based", "conditions": "dose microM 0.5-2.5, time 48.0 hrs", "method_in_brief": "(§2)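 Plated at 5×10^4 cells/well, dosed after 24 h at 0.5, 1 and 2.5 μM. After 48 h, morphology was examined and photographed under phase-contrast microscopy.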"}, "BT-474 [3]": {"system": "BT-474", "experiment": "Induction of morphological changes in human BT-474 cells assessed reduction in number of viable cells incubated for 48 hrs by phase-contrast microscope method", "type": "functional, cell-based", "conditions": "dose microM 0.5-2.5, time 48.0 hrs", "method_in_brief": "as §2"}, "BT-474 [4]": {"system": "BT-474", "experiment": "Induction of apoptosis in human BT-474 cells assessed as chromatin condensation at 0.5 to 2.5 uM incubated for 24 hrs by DAPI staining based DAPI staining based confocal microscopic analysis", "type": "functional, cell-based", "conditions": "dose microM 0.5-2.5, time 24.0 hrs"}, "BT-474 [5]": {"system": "BT-474", "experiment": "Inhibition of clonogenicity in human BT-474 cells assessed as reduction in colony formation measured after 7 days by crystal violet staining", "type": "functional, cell-based", "conditions": "dose microM 0.5-2.5, time 7.0 day", "method_in_brief": "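100 cells/well in 6-well plates; after overnight attachment, treated 12 h, then grown in fresh medium at 37 °C, 5% CO₂ with medium changed every 2 days. Colonies fixed and stained with 1% crystal violet in methanol for 3 h, counted by imaging, expressed as percent of untreated control.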"}, "BT-474 [6]": {"system": "BT-474", "experiment": "Cell cycle arrest in human BT-474 cells assessed as increase in accumulation in G1 phase at 0.5 uM by propidium iodide staining based flow cytometry(reference value: 4.06%)", "type": "functional", "method_in_brief": "(§3)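 Seeded at 1 x 10⁵ cells/well, after 24 h serum-starved 6 h to synchronize, then returned to FBS-containing medium and treated at 0.5, 1 and 2.5 μM. Harvested cells were PBS-washed, fixed in ice-cold 70% ethanol, stained with propidium iodide (50 μg/mL) plus RNase A for 20 min at 37 °C in the dark. About 10,000 events analysed by flow cytometry.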"}, "BT-474 [7]": {"system": "BT-474", "experiment": "Cell cycle arrest in human BT-474 cells assessed as increase in accumulation in G2/M phase at 0.5 uM by propidium iodide staining based flow cytometry(reference value: 19.35%)", "type": "functional", "method_in_brief": "as §3"}, "BT-474 [8]": {"system": "BT-474", "experiment": "Cell cycle arrest in human BT-474 cells assessed as increase in accumulation in S phase at 0.5 uM by propidium iodide staining based flow cytometry(reference value: 2.22%)", "type": "functional", "method_in_brief": "as §3"}, "BT-474 [9]": {"system": "BT-474", "experiment": "Cell cycle arrest in human BT-474 cells assessed as decrease in G0/G1 accumulation in phase at 0.5 uM by propidium iodide staining based flow cytometry(reference value: 60.53%)", "type": "functional", "parameters": "scale not given: the % may be the effect or the level left", "method_in_brief": "as §3"}, "BT-474 [10]": {"system": "BT-474", "experiment": "Cell cycle arrest in human BT-474 cells assessed as increase in accumulation in G1 phase at 1 uM by propidium iodide staining based flow cytometry(reference value: 4.06%)", "type": "functional", "method_in_brief": "as §3"}, "BT-474 [11]": {"system": "BT-474", "experiment": "Cell cycle arrest in human BT-474 cells assessed as increase in accumulation in G2/M phase at 1 uM by propidium iodide staining based flow cytometry(reference value: 19.35%)", "type": "functional", "method_in_brief": "as §3"}, "BT-474 [12]": {"system": "BT-474", "experiment": "Cell cycle arrest in human BT-474 cells assessed as increase in accumulation in S phase at 1 uM by propidium iodide staining based flow cytometry(reference value: 2.22%)", "type": "functional", "method_in_brief": "as §3"}, "BT-474 [13]": {"system": "BT-474", "experiment": "Cell cycle arrest in human BT-474 cells assessed as decrease in G0/G1 accumulation in phase at 1 uM by propidium iodide staining based flow cytometry(reference value: 60.53%)", "type": "functional", "parameters": "scale not given: the % may be the effect or the level left", "method_in_brief": "as §3"}, "BT-474 [14]": {"system": "BT-474", "experiment": "Cell cycle arrest in human BT-474 cells assessed as increase in accumulation in G2/M phase at 2.5 uM by propidium iodide staining based flow cytometry(reference value: 19.35%)", "type": "functional", "method_in_brief": "as §3"}, "BT-474 [15]": {"system": "BT-474", "experiment": "Cell cycle arrest in human BT-474 cells assessed as increase in accumulation in S phase at 2.5 uM by propidium iodide staining based flow cytometry(reference value: 2.22%)", "type": "functional", "method_in_brief": "as §3"}, "BT-474 [16]": {"system": "BT-474", "experiment": "Cell cycle arrest in human BT-474 cells assessed as decrease in G0/G1 accumulation in phase at 2.5 uM by propidium iodide staining based flow cytometry(reference value: 60.53%)", "type": "functional", "parameters": "scale not given: the % may be the effect or the level left", "method_in_brief": "as §3"}, "BT-474 [17]": {"system": "BT-474", "experiment": "Induction of mitochondrial membrane potential loss in human BT-474 cells assessed as depolarized cell population (P2) at 0.5 uM incubated for 48 hrs by JC1 staining based flow cytometry (reference value: 0.48 %)", "type": "functional", "method_in_brief": "(§4)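 Cells (1x10⁶/mL) adhered overnight, then exposed to 0.5, 1 and 2.5 μM for 48 h. Collected, PBS-washed, incubated with JC-1 dye (1 μM) for 30 min at 37 °C, washed twice, trypsinized, centrifuged and read by flow cytometry.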"}, "BT-474 [18]": {"system": "BT-474", "experiment": "Induction of mitochondrial membrane potential loss in human BT-474 cells assessed as depolarized cell population (P2) at 1 uM incubated for 48 hrs by JC1 staining based flow cytometry (reference value: 0.48 %)", "type": "functional", "method_in_brief": "as §4"}, "BT-474 [19]": {"system": "BT-474", "experiment": "Induction of apoptosis in human BT-474 cells assessed as membrane bleeding incubated for 48 hrs by acridine orange/ethidium bromide double staining-based fluorescence microscopic analysis", "type": "functional, cell-based", "conditions": "dose microM 0.5-2.5, time 48.0 hrs", "method_in_brief": "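Plated at 5×10^4 cells/well, treated after 24 h and held 48 h at 37 °C, 5% CO₂. Acridine orange and ethidium bromide (10 µg/mL each) added in equal volumes, then cells viewed by fluorescence microscopy at 200x.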"}, "BT-474 [20]": {"system": "BT-474", "experiment": "Induction of apoptosis in human BT-474 cells assessed as chromatin damage at 0.5 to 2.5 uM incubated for 24 hrs by DAPI staining based DAPI staining based confocal microscopic analysis", "type": "functional, cell-based", "conditions": "dose microM 0.5-2.5, time 24.0 hrs"}, "BT-474 [21]": {"system": "BT-474", "experiment": "Induction of mitochondrial membrane potential loss in human BT-474 cells assessed as depolarized cell population (P1) at 2.5 uM incubated for 48 hrs by JC1 staining based flow cytometry (reference value: 98.09 %)", "type": "functional", "method_in_brief": "as §4"}, "Tubulin (Homo sapiens) [22]": {"molecular_target": "T1, Tubulin (Homo sapiens)", "experiment": "Inhibition of tubulin (unknown origin) polymerization by cell free in vitro assay", "type": "protein-complex assay"}, "BT-474 [23]": {"system": "BT-474", "experiment": "Induction of apoptosis in human BT-474 cells after 48 hrs by Annexin-V alexa fluor 488/PI staining based flow cytometry analysis", "conditions": "dose microM 0.5-2.5, time 48.0 hrs"}}, "note": "Active and inactive are the calls of the source. The calls are words filed in the database; no cut-off is given here.", "data": [{"compound": "O=C(c1cn(Cc2cccc(Oc3ccccc3)c2)nn1)N1CCN(S(=O)(=O)c2ccc(Br)cc2)CC1", "values": [{"measurement": "IC50", "setting": "HeLa", "value": 1020, "unit": "nM"}, {"measurement": "IC50", "setting": "MCF7", "value": 2340, "unit": "nM"}, {"measurement": "IC50", "setting": "HaCaT", "value": 3680, "unit": "nM"}, {"measurement": "inhibition", "setting": "Tubulin (Homo sapiens) [1]", "value": "Active"}, {"measurement": "Activity", "setting": "BT-474 [2]", "value": "Active"}, {"measurement": "Activity", "setting": "BT-474 [3]", "value": "Active"}, {"measurement": "Activity", "setting": "BT-474 [4]", "value": "Active"}, {"measurement": "inhibition", "setting": "BT-474 [5]", "value": "Dose-dependent effect"}, {"measurement": "Activity", "setting": "BT-474 [6]", "value": 11, "unit": "%"}, {"measurement": "Activity", "setting": "BT-474 [7]", "value": 58.93, "unit": "%"}, {"measurement": "Activity", "setting": "BT-474 [8]", "value": 7.02, "unit": "%"}, {"measurement": "Activity", "setting": "BT-474 [9]", "value": 10.83, "unit": "%"}, {"measurement": "Activity", "setting": "BT-474 [10]", "value": 9.41, "unit": "%"}, {"measurement": "Activity", "setting": "BT-474 [11]", "value": 62.72, "unit": "%"}, {"measurement": "Activity", "setting": "BT-474 [12]", "value": 5.85, "unit": "%"}, {"measurement": "Activity", "setting": "BT-474 [13]", "value": 9.64, "unit": "%"}, {"measurement": "Activity", "setting": "BT-474 [14]", "value": 63.41, "unit": "%"}, {"measurement": "Activity", "setting": "BT-474 [15]", "value": 5.57, "unit": "%"}, {"measurement": "Activity", "setting": "BT-474 [16]", "value": 9.09, "unit": "%"}, {"measurement": "Activity", "setting": "BT-474 [17]", "value": 50.48, "unit": "%"}, {"measurement": "Activity", "setting": "BT-474 [18]", "value": 61.44, "unit": "%"}, {"measurement": "Activity", "setting": "BT-474 [19]", "value": "Dose-dependent effect"}, {"measurement": "Activity", "setting": "BT-474 [20]", "value": "Active"}, {"measurement": "Activity", "setting": "BT-474 [21]", "value": 10.81, "unit": "%"}, {"measurement": "inhibition", "setting": "Tubulin (Homo sapiens) [22]", "value": "Active"}, {"measurement": "Activity", "setting": "BT-474 [23]", "value": "Dose-dependent effect"}]}]}
